Like-named read-outs stand apart in the source and are kept apart here.
How the values were obtained:
[1] = format: physicochemical; details: for cis form at photostationary state: UV light at 366 nm, quantified by HPLC
In short: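 Photostationary states measured by UV/vis spectroscopy in 10 mm path cuvettes. Cis form produced by 366 nm irradiation; trans form by 454 nm blue light. HPLC chromatograms track isomer distribution at each stationary state. Repeated switching cycles check for photofatigue. Thermal stability of the cis form followed over >3 h in buffer pH 7.4 at 37 °C.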

hCB2 = hCB2 (Homo sapiens, UniProt P34972); assay: Radioligand binding; details: hCB2-HEK membranes
rCB1 = rCB1 (Rattus norvegicus, UniProt P20272); assay: Radioligand binding; details: for Ki: cis photoisomer (irradiated with 366 nm UV light), rat brain membranes, 0.6 nM [3H]CP55940; for CB1 trans/cis ratio: ratio Ki(trans)/Ki(cis) at CB1
hCB1 = hCB1 (Homo sapiens, UniProt P21554); format: cell-based
In short: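 CHO-K1 cells express hCB1 coupled through Gαq16, so receptor activation gives intracellular calcium mobilization. Calcium flux is monitored with calcium-5 fluorescent dye on an automated fluorescence plate reader. Antagonist apparent affinity (Ke) is derived from the functional response.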

rCB1, sequence (P20272 whole entry): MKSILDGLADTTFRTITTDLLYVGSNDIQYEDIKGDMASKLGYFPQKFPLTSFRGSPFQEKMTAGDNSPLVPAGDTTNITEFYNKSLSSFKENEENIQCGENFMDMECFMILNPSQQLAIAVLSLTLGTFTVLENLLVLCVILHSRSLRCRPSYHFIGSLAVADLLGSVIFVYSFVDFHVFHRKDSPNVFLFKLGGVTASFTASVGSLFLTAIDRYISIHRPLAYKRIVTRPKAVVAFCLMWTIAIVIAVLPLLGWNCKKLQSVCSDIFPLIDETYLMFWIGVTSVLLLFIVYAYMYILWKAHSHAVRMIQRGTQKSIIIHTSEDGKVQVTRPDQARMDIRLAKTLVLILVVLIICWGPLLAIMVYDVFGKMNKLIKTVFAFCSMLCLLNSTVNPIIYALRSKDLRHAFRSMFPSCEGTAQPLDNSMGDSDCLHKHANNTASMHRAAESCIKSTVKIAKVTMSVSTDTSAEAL
hCB2, sequence (P34972 whole entry): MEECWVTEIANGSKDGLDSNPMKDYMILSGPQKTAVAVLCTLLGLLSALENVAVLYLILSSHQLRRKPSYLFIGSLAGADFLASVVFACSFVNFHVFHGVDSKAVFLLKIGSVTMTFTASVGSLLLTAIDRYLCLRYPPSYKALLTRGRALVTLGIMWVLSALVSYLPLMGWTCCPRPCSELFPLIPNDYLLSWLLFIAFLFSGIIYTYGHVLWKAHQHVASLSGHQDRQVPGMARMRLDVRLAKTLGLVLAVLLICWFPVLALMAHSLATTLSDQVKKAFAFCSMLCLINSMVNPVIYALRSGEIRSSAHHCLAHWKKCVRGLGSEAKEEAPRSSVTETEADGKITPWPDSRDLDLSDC
hCB1, sequence (P21554 whole entry): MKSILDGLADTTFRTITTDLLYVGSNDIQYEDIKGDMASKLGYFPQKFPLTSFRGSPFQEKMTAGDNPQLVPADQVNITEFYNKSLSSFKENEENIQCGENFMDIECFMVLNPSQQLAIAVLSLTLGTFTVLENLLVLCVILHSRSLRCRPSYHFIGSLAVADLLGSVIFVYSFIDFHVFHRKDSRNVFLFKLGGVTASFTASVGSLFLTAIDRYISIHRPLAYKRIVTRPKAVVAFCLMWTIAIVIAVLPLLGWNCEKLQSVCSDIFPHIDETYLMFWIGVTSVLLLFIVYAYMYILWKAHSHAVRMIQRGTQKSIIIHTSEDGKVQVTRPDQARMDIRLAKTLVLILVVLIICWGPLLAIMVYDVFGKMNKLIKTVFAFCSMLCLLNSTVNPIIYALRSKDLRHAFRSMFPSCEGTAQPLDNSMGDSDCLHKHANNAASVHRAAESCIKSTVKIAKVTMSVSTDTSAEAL

| Structure (SMILES) | cis form at photostationary state [1] | [3H]CP55950 displ at 10 μM (CB2) (hCB2; cis photoisomer (366 nm)) [%] | [3H]CP55950 displ at 10 μM (CB2) (hCB2; trans photoisomer (454 nm)) [%] | Ki (rCB1; CB1 (Ki ± SD)) [nM] | CB1 trans/cis ratio (rCB1) | Ki (rCB1; read-out: CB1 (Ki ± SD)) [nM] | [3H]CP55950 displ at 10 μM (CB2) (hCB2; reference compound, no photoisomer) [%] | reversal in the photoconversion ([1]; after being stored in the dark for 2 h) [%] | thermal stability ([1]; buffer pH 7.4, 37 °C) [h] | Kb (hCB1) [nM] |
| --- | --- | --- | --- | --- | --- | --- | --- | --- | --- | --- |
| Cc1c(C(=O)NN2CCCCC2)nn(-c2ccc(Cl)cc2Cl)c1/N=N/c1cccc(Cl)c1Cl [9b, 1-(2,4-Dichlorophenyl)-4-methyl-5-[(E)-2-(2,3-dichlorophenyl)diazen-1-yl]-N-(piperidin-1-yl)-1H-pyrazole-3-carboxamide] | approximately 50% | 61 | 81 | 716 ± 26 | 0.83 |  |  |  |  |  |
| Cc1c(C(=O)NCc2ccccc2/N=N/c2ccccc2)nn(-c2ccc(Cl)cc2Cl)c1-c1ccc(Cl)cc1 [16c, 5-(4-Chlorophenyl)-1-(2,4-dichlorophenyl)-4-methyl-N-((2-[(1E)-2-phenyldiazen-1-yl]phenyl)methyl)-1H-pyrazole-3-carboxamide] |  | 14 | 46 |  | 1.58 | 142 ± 28 |  |  |  |  |
| Cc1c(C(=O)NN2CCCCC2)nn(-c2ccc(Cl)cc2Cl)c1-c1ccc(Cl)cc1 [rimonabant, reference compound] |  |  |  |  |  |  | <10 |  |  |  |
| Cc1c(/N=N/c2cccc(Cl)c2Cl)nn(-c2ccc(Cl)cc2Cl)c1-c1ccc(Cl)cc1 [14b, 5-(4-Chlorophenyl)-1-(2,4-dichlorophenyl)-3-[(E)-2-(2,3-dichlorophenyl)diazen-1-yl]-4-methyl-1H-pyrazole] | approximately 50% | 60 | 31 | 195 ± 63 |  |  |  |  |  |  |
| Cc1ccccc1/N=N/c1c(C)c(C(=O)NN2CCCCC2)nn1-c1ccc(Cl)cc1Cl [9d, 1-(2,4-Dichlorophenyl)-4-methyl-5-[(1E)-2-(2-methylphenyl)diazen-1-yl]-N-(piperidin-1-yl)pyrazole-3-carboxamide] |  | 45 | 68 | 384 ± 40 | 0.76 |  |  |  |  |  |
| Cc1cccc(/N=N/c2c(C)c(C(=O)NN3CCCCC3)nn2-c2ccc(Cl)cc2Cl)c1 [9e, 1-(2,4-Dichlorophenyl)-4-methyl-5-[(1E)-2-(3-methylphenyl)diazen-1-yl]-N-(piperidin-1-yl)-1H-pyrazole-3-carboxamide] |  | 46 | 65 | 679 ± 160 | 0.60 |  |  |  |  |  |
| Cc1c(/N=N/c2ccccc2)nn(-c2ccc(Cl)cc2Cl)c1-c1ccc(Cl)cc1 [14a, 5-(4-Chlorophenyl)-1-(2,4-dichlorophenyl)-4-methyl-3-[(E)-2-phenyldiazen-1-yl]-1H-pyrazole] |  | 21 | <10 | 249 ± 155 | 2.16 |  |  |  |  |  |
| Cc1c(C(=O)NN2CCCCC2)nn(-c2ccc(Cl)cc2Cl)c1/N=N/c1ccc(Cl)cc1Cl [9c, 1-(2,4-Dichlorophenyl)-5-[(E)-2-(2,4-dichlorophenyl)diazen-1-yl]-4-methyl-N-(piperidin-1-yl)-1H-pyrazole-3-carboxamide] | approximately 50% | 55 | 62 | 358 ± 62 | 1.11 |  |  | 45 |  |  |
| Cc1c(C(=O)NN2CCCCC2)nn(-c2ccc(Cl)cc2Cl)c1/N=N/c1ccccc1 [9a, 1-(2,4-Dichlorophenyl)-4-methyl-5-[(E)-2-phenyldiazen-1-yl]-N-(piperidin-1-yl)-1H-pyrazole-3-carboxamide] |  | 14 | 51 | 461 ± 337 | 1.0 |  |  |  |  |  |
| Cc1c(C(=O)NCc2ccc(/N=N/c3ccccc3)cc2)nn(-c2ccc(Cl)cc2Cl)c1-c1ccc(Cl)cc1 [16a, 5-(4-Chlorophenyl)-1-(2,4-dichlorophenyl)-4-methyl-N-((4-[(1E)-2-phenyldiazen-1-yl]phenyl)methyl)-1H-pyrazole-3-carboxamide] |  | <10 | <10 | 29 ± 2.8 |  |  |  |  | > 3 | ~85.3 |
| Cc1c(C(=O)NCc2ccc(/N=N/c3ccc4c(c3)COC4)cc2)nn(-c2ccc(Cl)cc2Cl)c1-c1ccc(Cl)cc1 [16d, 5-(4-Chlorophenyl)-1-(2,4-dichlorophenyl)-N-((4-[(1E)-2-(1,3-dihydro-2-benzofuran-5-yl)diazen-1-yl]phenyl)methyl)-4-methyl-1H-pyrazole-3-carboxamide] |  | <10 | 32 | 221 ± 109 | 2.72 |  |  |  |  |  |
| Cc1c(C(=O)NCc2cccc(/N=N/c3ccccc3)c2)nn(-c2ccc(Cl)cc2Cl)c1-c1ccc(Cl)cc1 [16b, 5-(4-Chlorophenyl)-1-(2,4-dichlorophenyl)-4-methyl-N-((3-[(1E)-2-phenyldiazen-1-yl]phenyl)methyl)pyrazole-3-carboxamide] |  | <10 | 14 |  | 1.23 | 311 ± 196 |  |  |  |  |
